Key:
Felis catus [1] = species on record: Felis catus; assay: Compound was tested for inhibition of HCO3- dependent swelling of cat cerebrocortical slices at concentration of (10e-12) M; format: functional
Summary of the method: (§1)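 Cerebrocortical slices were weighed and incubated in Warburg flasks at 22 °C in medium of KCl 27, NaCl 100, glucose 10 and KH2PO4 1.2 mmol/L (27 mM K+ HEPES). HCO3- (5 mM) was added from the side arm for the final 40 min, and the compound was present throughout the 60 min. Swelling = (final − initial wet weight)/initial wet weight × 100. Two-tailed t-test versus 27 K + HCO3-.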

Felis catus [2] = species on record: Felis catus; assay: Compound was tested for inhibition of HCO3- dependent swelling of cat cerebrocortical slices at concentration of (10e-13) M; format: functional; summary of the method: as §1
Felis catus [3] = species on record: Felis catus; assay: Compound was tested for inhibition of HCO3- dependent swelling of cat cerebrocortical slices at concentration of (10e-7) M; format: functional; summary of the method: as §1
Felis catus [4] = species on record: Felis catus; assay: Compound was tested for inhibition of K+ ion uptake in cat cerebrocortical slices at concentration of (10e-7) M; format: functional
Summary of the method: (§2)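 Slices were incubated 60 min at 22 °C in 27 mM K+ medium with 5 mM HCO3- added for the last 40 min, with the compound present throughout. Slices were then filtered off, reweighed and homogenized (10% w/v) in 1 N perchloric acid. The supernatant was assayed for electrolytes, expressed as µmol/g initial wet weight. Two-tailed t-test versus 27 K + HCO3-.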

Felis catus [5] = species on record: Felis catus; assay: Compound was tested for inhibition of chloride ion uptake in cat cerebrocortical slices at concentration of (10e-10) M; format: functional; summary of the method: as §2
Felis catus [6] = species on record: Felis catus; assay: Compound was tested for inhibition of chloride ion uptake in cat cerebrocortical slices at concentration of (10e-11) M; format: functional; summary of the method: as §2
Felis catus [7] = species on record: Felis catus; assay: Compound was tested for inhibition of chloride ion uptake in cat cerebrocortical slices at concentration of (10e-12) M; format: functional; summary of the method: as §2
Felis catus [8] = species on record: Felis catus; assay: Compound was tested for inhibition of chloride ion uptake in cat cerebrocortical slices at concentration of (10e-13) M; format: functional; summary of the method: as §2
Felis catus [9] = species on record: Felis catus; assay: Compound was tested for inhibition of chloride ion uptake in cat cerebrocortical slices at concentration of (10e-7) M; format: functional; summary of the method: as §2
Felis catus [10] = species on record: Felis catus; assay: Compound was tested for inhibition of chloride ion uptake in cat cerebrocortical slices at concentration of (10e-8) M; format: functional; summary of the method: as §2
Felis catus [11] = species on record: Felis catus; assay: Compound was tested for inhibition of sodium ion uptake in cat cerebrocortical slices at concentration of (10e-10) M; format: functional
Felis catus [12] = species on record: Felis catus; assay: In vitro concentration required for 50% inhibition of swelling of cat cerebrocortical slices; format: functional; conditions: read-out: I50
Summary of the method: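 Cat cortical slices were weighed and incubated 60 min at 22 °C in 27 mM K+ medium, with HCO3- added for the last 40 min and inhibitor present throughout. Swelling = (final − initial wet weight)/initial wet weight × 100. The HCO3−-dependent increment was taken as the target. I50 is the molarity giving 50% inhibition, read from the concentration–response curve.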

Felis catus [13] = species on record: Felis catus; assay: Compound was tested for inhibition of sodium ion uptake in cat cerebrocortical slices at concentration of (10e-7) M; format: functional
Felis catus [14] = species on record: Felis catus; assay: Compound was tested for inhibition of sodium ion uptake in cat cerebrocortical slices at concentration of (10e-9 )M; format: functional
Felis catus [15] = species on record: Felis catus; assay: Compound was tested for inhibition of sodium ion uptake in cat cerebrocortical slices at concentration of (10e-11) M; format: functional
Felis catus [16] = species on record: Felis catus; assay: Compound was tested for inhibition of sodium ion uptake in cat cerebrocortical slices at concentration of (10e-12) M; format: functional
Cavia porcellus [17] = species on record: Cavia porcellus; assay: Compound was tested for inhibition of sodium ion uptake in guinea pig cerebrocortical slices at concentration of (10e-10) M; format: functional
Cavia porcellus [18] = species on record: Cavia porcellus; assay: Compound was tested for inhibition of sodium ion uptake in guinea pig cerebrocortical slices at concentration of (10e-6) M; format: functional
Cavia porcellus [19] = species on record: Cavia porcellus; assay: Compound was tested for inhibition of sodium ion uptake in guinea pig cerebrocortical slices at concentration of (10e-8) M; format: functional
Cavia porcellus [20] = species on record: Cavia porcellus; assay: Compound was tested for inhibition of HCO3- dependent swelling of guinea pig cerebrocortical slices at concentration of (10e-10) M; format: functional; summary of the method: as §1
Cavia porcellus [21] = species on record: Cavia porcellus; assay: Compound was tested for inhibition of HCO3- dependent swelling of guinea pig cerebrocortical slices at concentration of (10e-7) M; format: functional; summary of the method: as §1
Cavia porcellus [22] = species on record: Cavia porcellus; assay: Compound was tested for inhibition of HCO3- dependent swelling of guinea pig cerebrocortical slices at concentration of (10e-8) M; format: functional; summary of the method: as §1
Cavia porcellus [23] = species on record: Cavia porcellus; assay: Compound was tested for inhibition of HCO3- dependent swelling of guinea pig cerebrocortical slices at concentration of (10e-9) M; format: functional; summary of the method: as §1
Cavia porcellus [24] = species on record: Cavia porcellus; assay: Compound was tested for inhibition of chloride ion uptake in guinea pig cerebrocortical slices at concentration of (10e-9) M; format: functional; summary of the method: as §2
Cavia porcellus [25] = species on record: Cavia porcellus; assay: Compound was tested for inhibition of potassium ion uptake in guinea pig cerebrocortical slices at concentration of (10e-10) M; format: functional; summary of the method: as §2
Cavia porcellus [26] = species on record: Cavia porcellus; assay: Compound was tested for inhibition of potassium ion uptake in guinea pig cerebrocortical slices at concentration of (10e-11) M; format: functional; summary of the method: as §2
Cavia porcellus [27] = species on record: Cavia porcellus; assay: Compound was tested for inhibition of chloride ion uptake in guinea pig cerebrocortical slices at concentration of (10e-10) M; format: functional; summary of the method: as §2
Cavia porcellus [28] = species on record: Cavia porcellus; assay: Compound was tested for inhibition of chloride ion uptake in guinea pig cerebrocortical slices at concentration of (10e-6) M; format: functional; summary of the method: as §2
Cavia porcellus [29] = species on record: Cavia porcellus; assay: Compound was tested for inhibition of chloride ion uptake in guinea pig cerebrocortical slices at concentration of (10e-7) M; format: functional; summary of the method: as §2
Rattus norvegicus [30] = species on record: Rattus norvegicus; assay: Compound was tested for inhibition of potassium ion uptake in rat cerebrocortical slices at concentration of (10e-3) M; format: functional
Rattus norvegicus [31] = species on record: Rattus norvegicus; assay: Compound was tested for inhibition of potassium ion uptake in rat cerebrocortical slices at concentration of (10e-8) M; format: functional
Rattus norvegicus [32] = species on record: Rattus norvegicus; assay: Compound was tested for inhibition of sodium ion uptake in rat cerebrocortical slices at concentration of (10e-3) M; format: functional
Rattus norvegicus [33] = species on record: Rattus norvegicus; assay: Compound was tested for inhibition of sodium ion uptake in rat cerebrocortical slices at concentration of (10e-4) M; format: functional
Rattus norvegicus [34] = species on record: Rattus norvegicus; assay: Compound was tested for inhibition of HCO3- dependent swelling of rat cerebrocortical slices at concentration of (10e-3) M; format: functional; summary of the method: as §1
Rattus norvegicus [35] = species on record: Rattus norvegicus; assay: Compound was tested for inhibition of HCO3- dependent swelling of rat cerebrocortical slices at concentration of (10e-6) M; format: functional; summary of the method: as §1
Felis catus [36] = assay: In vivo activity in the acceleration-deceleration head injury assay at dose of 5 mg/kg; 1/19
Felis catus [37] = assay: In vivo activity in the acceleration-deceleration head injury assay at dose of 1 mg/kg; 12/25
Felis catus [38] = assay: In vivo activity in the acceleration-deceleration head injury assay at dose of 1 mg/kg; 14/25
Felis catus [39] = assay: In vivo activity in the acceleration-deceleration head injury assay at dose of 10 mg/kg; 15/19

CCCC12CCC(=O)C=C1c1c(cc(OCC(=O)O)c(Cl)c1Cl)C2 (single isomer, unassigned; (+)) showed a Swelling (Felis catus [1]) of 21.3%, a Swelling (Felis catus [2]) of 27.3% and a Swelling (Felis catus [3]) of 20%. For the same compound, the Activity (Felis catus [4]) was 83.9, the Activity (Felis catus [5]) was 91.9 and the Activity (Felis catus [6]) was 87.9. The Activity (Felis catus [7]) was 90.5, the Activity (Felis catus [8]) was 98.5 and the Activity (Felis catus [9]) was 86.9. It also gave an Activity (Felis catus [10]) of 89.1, an Activity (Felis catus [11]) of 86.9 and an IC50 (Felis catus [12]) of 0.02 nM. The Activity (Felis catus [13]) was 86, the Activity (Felis catus [14]) was 85.6 and the Activity (Felis catus [15]) was 86.4. The Activity (Felis catus [16]) was 96.4, the Activity (Cavia porcellus [17]) was 108.3 and the Activity (Cavia porcellus [18]) was 115. For the same compound, the Activity (Cavia porcellus [19]) was 108.6, the Swelling (Cavia porcellus [20]) was 26.8% and the Swelling (Cavia porcellus [21]) was 26.4%. The Swelling (Cavia porcellus [22]) was 24.4%, the Swelling (Cavia porcellus [23]) was 26.2% and the Activity (Cavia porcellus [24]) was 105.2. For the same compound, the Activity (Cavia porcellus [25]) was 101.3, the Activity (Cavia porcellus [26]) was 88.9 and the Activity (Cavia porcellus [27]) was 101.4. For the same compound, the Activity (Cavia porcellus [28]) was 103.8, the Activity (Cavia porcellus [29]) was 115.4 and the Activity (Rattus norvegicus [30]) was 60.2. It also gave an Activity (Rattus norvegicus [31]) of 75.4, an Activity (Rattus norvegicus [32]) of 132.4 and an Activity (Rattus norvegicus [33]) of 112.1. It also gave a Swelling (Rattus norvegicus [34]) of 19.1%, a Swelling (Rattus norvegicus [35]) of 22.7% and a Deaths (Felis catus [36]) of 1. For the same compound, the Deaths (Felis catus [37]) was 12, the Deaths (Felis catus [38]) was 14 and the Deaths (Felis catus [39]) was 15.

Source: ChEMBL document CHEMBL1123488, “Agents for the treatment of brain edema. 2. [(2,3,9,9a-Tetrahydro-3-oxo-9a-substituted-1H-fluoren-7-yl)oxy]+ ++alkanoi c acids and some of their analogues” (J Med Chem, 1986)
